According to article PMC7038784 (Clinical cancer research : an official journal of the …, 2019):
One block for each molecule: values may come before it.

What was measured:
DTC = details: study of 20 patients; cited from earlier work
[1] = Plasma pharmacokinetics in DTC expansion cohort; type: in vivo, human; details: steady-state trough
In short: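 Oral once-daily dosing in patients, 28-day cycles. The VEGFR inhibitor was profiled over 0–24 h after the first dose (C1D1). Troughs for both drugs were taken on C1D15 and at the second biopsy (C2D1 ± 48 h). Plasma was acetonitrile-extracted and run by positive-ESI LC-MS/MS: MEK inhibitor range 1–200 ng/mL; VEGFR inhibitor range 0.010–1 μg/mL, with 1:100 dilution up to 100 μg/mL. Noncompartmental analysis: Cmax observed, AUC by linear trapezoidal rule, Css,min averaged from both troughs.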

[2] = test system: progressive radioiodine refractory DTC; details: cited from earlier work
[3] = test system: thyroid cancer cell lines and xenograft models; details: preclinical studies in DTC; cited from earlier work

Compound: Cn1cnc2c(F)c(Nc3ccc(Br)cc3Cl)c(C(=O)NOCCO)cc21 [Selumetinib]
- PRs, patients (DTC): five
- stable disease, patients (DTC): three

- Css,min ([1]; trametinib 2 mg with pazopanib 800 mg daily): 18.7 ± 6.6 ng/mL
Compound: CC(=O)Nc1cccc(-n2c(=O)n(C3CC3)c(=O)c3c(Nc4ccc(I)cc4F)n(C)c(=O)c(C)c32)c1 [trametinib]

- Css,min ([1]; pazopanib 800 mg with trametinib 2 mg daily): 33800 ± 17300 ng/mL
Compound: Cc1ccc(Nc2nccc(N(C)c3ccc4c(C)n(C)nc4c3)n2)cc1S(N)(=O)=O [pazopanib]
- PR rate, papillary thyroid cancer ([2]; 5/11 patients as printed): 33%
- PR rate, follicular thyroid cancer ([2]; 8/11): 73%
- RECIST partial response (PR) rate ([2]; single-agent pazopanib, DTC overall): 49%
- median PFS ([2]; single-agent pazopanib): 360 days
- effect on p-ERK [3]: paradoxical upregulation of p-ERK
